Reference: ChEMBL document CHEMBL2163260, “Synthesis and biological evaluation of antifungal derivatives of enfumafungin as orally bioavailable inhibitors of β-1,3-glucan synthase” (Bioorg Med Chem Lett, 2012)
Converted amounts (≈) assume the structure as drawn.

What was measured:
[1] = test system: Candida albicans; assay: Antifungal activity against Candida albicans MY1055 after 24 hrs by NCCLS microdilution method; type: functional; details: MY1055, 24 h
[2] = Inhibition of Candida albicans MY1055 beta-1,3-glucan synthase assessed as [3H]UDPG incorporation after 60 mins
[3] = Clearance in po dosed mouse; type: ADME, organism-based; details: in vivo
[4] = test system: Candida albicans; assay: Antifungal activity against Candida albicans; type: functional
[5] = test system: Candida albicans; assay: Antifungal activity against Candida albicans MY1055 infected in DBA/2 mouse assessed as reduction in kidney fungal burden measured per gram of tissue at 25 mg/kg, po bid for 2 days post infection measured after 4 days relative to sham-treated control; type: functional
Method in brief: (§1)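 DBA/2 mice were given 3.0 × 10^4 CFU of C. albicans MY1055 iv into the lateral tail vein in 0.2 mL. Dosing ip or po, bid for 2 days, began 15–30 min after challenge, with a sham-treated control for each route and diluent. At day 4, paired kidneys (4–5 mice/group) were homogenized in saline, serially diluted and plated on SD agar (35 °C, 30–48 h). Mean CFU/g was compared with sham.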

[6] = test system: Mus musculus; assay: Dose normalised AUC in po dosed mouse; type: ADME, organism-based; details: in vivo
[7] = test system: Candida albicans; assay: Antifungal activity against Candida albicans MY1055 infected in DBA/2 mouse assessed as reduction in kidney fungal burden measured per gram of tissue at 12.5 mg/kg, ip bid for 2 days post infection measured after 4 days relative to sham-treated control; type: functional; details: route intraperitoneal; method in brief: as §1
[8] = Inhibition of Candida albicans beta-1,3-glucan synthase assessed as [3H]UDPG incorporation after 60 mins by scintillation counting
Method in brief: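 C. albicans glucan synthase was incubated for 60 min at 22 °C in 50 mM HEPES pH 7.5 with 0.5 mM 3H-UDPG (6000–8000 dpm/nmol), 10% glycerol, 1.5 mg/mL BSA, 25 mM KF, 1 mM EDTA and GTP-γ-S. Enzyme was set to give 3–6 nmol incorporation. Compounds were added as threefold DMSO dilutions. The reaction was stopped with 20% TCA and chilled, and glucan was collected on GF/C filters, water-washed and scintillation counted.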

[9] = Oral bioavailability in mouse; type: ADME, organism-based; details: in vivo
[10] = test system: Candida albicans; assay: Antifungal activity against Candida albicans MY1055 infected in DBA/2 mouse assessed as reduction in kidney fungal burden measured per gram of tissue at 12.5 mg/kg, po bid for 2 days post infection measured after 4 days relative to sham-treated control; type: functional; method in brief: as §1
[11] = test system: Candida albicans; assay: Antifungal activity against Candida albicans MY1055 infected in DBA/2 mouse assessed as reduction in kidney fungal burden measured per gram of tissue at 6.25 mg/kg, po bid for 2 days post infection measured after 4 days relative to sham-treated control; type: functional; method in brief: as §1

MIC [1] | IC50 [2] | clearance [3] | MIC [4] | AUC/dose [6] | IC50 [8] | bioavailability [9] | Compound | deltalog10CFU [5] | deltalog10CFU [7] | deltalog10CFU [10] | deltalog10CFU [11]
0.2 µg/mL (≈ 0.282 µM) | 0.05 µg/mL (≈ 0.0705 µM) | – | – | – | – | – | CC(=O)O[C@@H]1C[C@]23C4=CC[C@@]5(C)[C@H](C(=O)O)[C@@](C)([C@H](C)C(C)C)CC[C@]5(C)[C@H]4CC[C@H]2[C@@](C)(COC3O)[C@H]1O[C@@H]1O[C@H](CO)[C@@H](O)[C@H](O)[C@H]1O (stereo not given in full) [ENFUMAFUNGIN] | – | – | – | –
– | – | 19.2 mL/min/kg | 0.125 µg/mL (≈ 0.175 µM) | 0.06 µM·kg·h/mg | 0.004 µg/mL (≈ 0.0056 µM) | 4.7% | CC(C)[C@@H](C)[C@@]1(C)CC[C@]2(C)[C@H]3CC[C@@H]4[C@@]5(COC[C@@]4(C)[C@@H](OC[C@@]4(C)CCCN4)[C@H](n4ncnc4-c4ccncc4)C5)C3=CC[C@@]2(C)[C@@H]1C(=O)O | -2.16 | -2.83 | – | –
– | – | 16 mL/min/kg | 0.03 µg/mL (≈ 0.0403 µM) | 0.62 µM·kg·h/mg | 0.002 µg/mL (≈ 0.00269 µM) | 42% | CN[C@@](C)(CO[C@H]1[C@H](n2ncnc2-c2ccncc2)C[C@@]23COC[C@]1(C)[C@@H]2CC[C@H]1C3=CC[C@@]2(C)[C@H](C(=O)O)[C@@](C)([C@H](C)C(C)C)CC[C@]12C)C(C)(C)C | -4.25 | -4.37 | -3.88 | -2.72
– | – | – | 1 µg/mL (≈ 1.4 µM) | – | 0.061 µg/mL (≈ 0.0854 µM) | – | CC(C)[C@@H](C)[C@@]1(C)CC[C@]2(C)[C@H]3CC[C@@H]4[C@@]5(COC[C@@]4(C)[C@@H](OC[C@@H]4CCCN4C)[C@H](n4ncnc4-c4ccncc4)C5)C3=CC[C@@]2(C)[C@@H]1C(=O)O | – | – | – | –
– | – | – | 0.125 µg/mL (≈ 0.172 µM) | – | 0.0064 µg/mL (≈ 0.00879 µM) | – | CC(C)[C@@H](C)[C@@]1(C)CC[C@]2(C)[C@H]3CC[C@@H]4[C@@]5(COC[C@@]4(C)[C@@H](OC[C@@]4(C)CCCN4C)[C@H](n4ncnc4-c4ccncc4)C5)C3=CC[C@@]2(C)[C@@H]1C(=O)O | -2 | -1.8 | -1.4 | -0.9
– | – | – | 1 µg/mL (≈ 1.43 µM) | – | 0.018 µg/mL (≈ 0.0257 µM) | – | CC(C)[C@@H](C)[C@@]1(C)CC[C@]2(C)[C@H]3CC[C@@H]4[C@@]5(COC[C@@]4(C)[C@@H](OC[C@@H]4CCCN4)[C@H](n4ncnc4-c4ccncc4)C5)C3=CC[C@@]2(C)[C@@H]1C(=O)O | -1.32 | -2.18 | -0.26 | -0.4
– | – | 16.3 mL/min/kg | 0.5 µg/mL (≈ 0.714 µM) | 0.03 µM·kg·h/mg | 0.022 µg/mL (≈ 0.0314 µM) | 1.7% | CC(C)[C@@H](C)[C@@]1(C)CC[C@]2(C)[C@H]3CC[C@@H]4[C@@]5(COC[C@@]4(C)[C@@H](OC[C@H]4CCCN4)[C@H](n4ncnc4-c4ccncc4)C5)C3=CC[C@@]2(C)[C@@H]1C(=O)O | -2.09 | -1.69 | -1.81 | -0.27
– | – | 13.1 mL/min/kg | 0.5 µg/mL (≈ 0.7 µM) | 0.06 µM·kg·h/mg | 0.019 µg/mL (≈ 0.0266 µM) | 23% | CC(C)[C@@H](C)[C@@]1(C)CC[C@]2(C)[C@H]3CC[C@@H]4[C@@]5(COC[C@@]4(C)[C@@H](OC[C@H]4CCCN4C)[C@H](n4ncnc4-c4ccncc4)C5)C3=CC[C@@]2(C)[C@@H]1C(=O)O | -1.14 | -1.84 | -0.9 | -1.22
